ChEMBL document CHEMBL1125722 (J Med Chem, 1991)
pIC50: −log10 of the molar value. Calls of active or inactive are those of the source. The rule behind the calls is not given here.

What was measured:
[1] = test system: Rattus norvegicus; assay: Effective dose for apomorphine induced circling behavior was determined in rats after subcutaneous administration of the compound; type: functional; conditions: sc
[2] = test system: Rattus norvegicus; assay: Antagonist and antinociceptive profile was evaluated in a paraphenylquinone assay after subcutaneous injection.; type: functional
[3] = test system: Monkey; assay: Antagonist action in tail-flick antagonism vs morphine, in rhesus monkeys. Compound was injected subcutaneously.; type: functional; conditions: Cercopithecidae, in Macaca mulatta, sc
[4] = species on record: Rattus norvegicus; assay: Agonist/antagonist and antinociceptive profile was assessed in a hotplate assay.; type: functional
[5] = test system: Rattus norvegicus; assay: Effective dose for apomorphine induced circling behavior was determined in rats after subcutaneous administration of the compound.; type: functional
[6] = species on record: Rattus norvegicus; assay: Tail-flick assay was performed to determine antinociceptive profile of the compound.; type: functional; design: unit not given here
[7] = target: T1, Mu-type opioid receptor (Rattus norvegicus, UniProt P33535); assay: Opioid activity in terms of inhibition of [3H]dihydromorphine binding to Opioid receptor mu 1 in rat brain membrane.; type: cell membranes
T1 sequence (P33535 whole entry): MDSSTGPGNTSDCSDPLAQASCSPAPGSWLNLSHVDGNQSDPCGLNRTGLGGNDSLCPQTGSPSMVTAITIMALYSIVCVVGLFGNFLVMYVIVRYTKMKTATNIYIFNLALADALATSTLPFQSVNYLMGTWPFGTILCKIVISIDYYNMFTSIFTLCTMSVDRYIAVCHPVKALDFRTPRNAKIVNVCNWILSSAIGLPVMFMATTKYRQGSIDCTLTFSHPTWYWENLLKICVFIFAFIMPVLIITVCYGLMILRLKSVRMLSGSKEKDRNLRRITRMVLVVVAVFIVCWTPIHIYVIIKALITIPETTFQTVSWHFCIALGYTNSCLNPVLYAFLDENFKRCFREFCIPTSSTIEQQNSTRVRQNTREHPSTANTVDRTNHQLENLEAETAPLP
How it was run: (§1)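 Whole-brain membranes, cerebellum removed, from male Sprague-Dawley rats (1 mg protein/mL) in 50 mM Tris-HCl pH 7.4 were preincubated 60 min at 25 °C. [3H]dihydromorphine was added to a […], with varying drug concentrations, for 60 min at 25 °C. Nonspecific binding was defined by 10⁻⁵ M naloxone, with GF/B filtration and scintillation counting.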

[8] = target: T2, D(2) dopamine receptor (Rattus norvegicus, UniProt P61169); assay: Neuroleptic activity in terms of [3H]spiroperidol binding to Dopamine receptor D2 in rat striatal membrane.; type: cell membranes
T2 sequence (P61169 whole entry): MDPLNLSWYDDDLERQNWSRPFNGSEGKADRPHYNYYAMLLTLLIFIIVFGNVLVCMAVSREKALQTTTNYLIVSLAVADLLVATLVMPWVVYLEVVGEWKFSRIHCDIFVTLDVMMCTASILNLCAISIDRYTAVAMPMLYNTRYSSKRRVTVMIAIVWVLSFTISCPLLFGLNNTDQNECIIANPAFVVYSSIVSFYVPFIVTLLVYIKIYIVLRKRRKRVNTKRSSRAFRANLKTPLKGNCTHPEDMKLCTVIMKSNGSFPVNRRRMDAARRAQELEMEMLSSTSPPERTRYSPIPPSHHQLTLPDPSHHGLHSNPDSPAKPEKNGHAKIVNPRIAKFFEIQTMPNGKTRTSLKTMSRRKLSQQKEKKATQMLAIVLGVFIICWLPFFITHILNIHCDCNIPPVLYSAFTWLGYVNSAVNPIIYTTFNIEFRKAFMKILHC
How it was run: (§2)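 Striatal membranes from male Sprague-Dawley rats (1.4 mg protein/mL) were used in 50 mM Tris-HCl pH 7.1 with 0.1% ascorbate, 10 μM pargyline, 120 mM NaCl, 5 mM KCl and 1 mM each of CaCl2 and MgCl2. Incubation was with […], 20 min at 37 °C. Nonspecific binding was defined by 10⁻⁶ M haloperidol, with filtration and scintillation counting.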

[9] = test system: Monkey; assay: Antagonist action in tail-flick antagonism vs morphine, in rhesus monkeys. Compound was injected subcutaneously; Not active; type: functional, organism-based; conditions: Cercopithecidae
[10] = test system: Rattus norvegicus; assay: Antagonist and antinociceptive profile was evaluated in a paraphenylquinone assay after subcutaneous injection; conditions: sc
[11] = species on record: Rattus norvegicus; assay: Agonist/antagonist and antinociceptive profile was assessed in a hotplate assay
[12] = test system: Monkey; assay: Antagonist action in tail-flick antagonism vs morphine, in rhesus monkeys, compound was injected subcutaneously; Not Active; type: functional, organism-based; conditions: Cercopithecidae
[13] = target: T1, Mu-type opioid receptor; assay: Opioid activity in terms of inhibition of [3H]dihydromorphine binding to opioid receptor mu in rat brain membrane.; type: cell membranes; how it was run: as §1
[14] = target: T2, D(2) dopamine receptor; assay: Neuroleptic activity in terms of [3H]spiroperidol binding to dopamine receptor D2 in rat striatal membrane.; type: cell membranes; how it was run: as §2
[15] = Rattus norvegicus, sc, read-out: ED50
[16] = Rattus norvegicus, read-out: ED50

SMILES	ED50 [2, 15] [µmol/kg]	ED50 [4, 16] [µmol/kg]	ED50 [5] [µM/kg]	Activity [6]	pIC50 [8]	also measured
O=C(CCCN1CCC(O)(c2ccc(Cl)cc2)CC1)c1ccc(F)cc1 [HALOPERIDOL]	–	–	–	–	–	ED50 [1]: 0.1 µmol/kg
CCC(=O)O[C@@]1(c2ccccc2)CCN(CCCC(=O)c2ccc(F)cc2)CC1C (mixture of isomers)	0.2	1.6	3.9	1.7	7.27	ED50 [3]: > 60.8 µmol/kg; pIC50 [7]: 8.02
CCC(=O)O[C@]1(c2ccccc2)CCN(CCCC(=O)c2ccc(F)cc2)C[C@H]1C	2.9	> 72.9	–	>60.8	6.83	ED50 [9]: inactive; ED50 [5, 15]: > 12 µmol/kg
CN1CC[C@]23c4c5ccc(O)c4O[C@H]2[C@@H](O)C=C[C@H]3[C@H]1C5 [MORPHINE]	–	–	–	10.6	–	ED50 [10]: 0.4 µmol/kg; ED50 [11]: 2.9 µmol/kg; ED50 [12]: inactive
CCC(=O)O[C@@]1(c2ccccc2)CCN(CCCC(=O)c2ccc(F)cc2)CC1C (single isomer, unassigned; (+))	–	–	1.6	0.8	–	ED50 [2]: 0.2 µM/kg; ED50 [4]: 0.9 µM/kg; pIC50 [13]: 8.21; pIC50 [14]: 7.36
